Source: ChEMBL document CHEMBL1909581, “Growth inhibition of human lung cancer cells via down-regulation of epidermal growth factor receptor signaling by yuanhuadine, a daphnane diterpene from Daphne genkwa” (J Nat Prod, 2011)
The source made the active and inactive calls. No cut-off for these calls is given here.

Columns and labels:
[1] = molecular target: Signal transducer and activator of transcription 3 (Homo sapiens) (UniProt P40763); experiment: Inhibition of STAT3 phosphorylation in human A549 cells after 24 hrs by Western blot analysis; assay type: cell-based
In short: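 A549 cells (RPMI 1640, 10% FBS, 37 °C, 5% CO2) exposed to the compound at various concentrations for 24 or 48 h. Lysates run on 6–15% SDS-PAGE, transferred to PVDF, probed with primary antibodies overnight at 4 °C, and detected by ECL. Blots shown are representative of three independent experiments.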

MRC5 = experiment: Antiproliferative activity against human MRC5 cells after 3 days by SRB assay; assay type: cell-based; settings: mrc5, 72 h
In short: (§1)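 Cells seeded at 5 × 10^4 cells/mL and exposed to a range of concentrations for 3 days. Fixed with 10% TCA, then SRB stain read. Growth expressed as % of solvent-treated control. IC50 obtained by nonlinear regression of percent survival versus concentration.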

SW480 = experiment: Antiproliferative activity against human SW480 cells after 3 days by SRB assay; assay type: functional, cell-based; settings: SW480, 72 h; in short: as §1
A549 [2] = experiment: Antiproliferative activity against human A549 cells assessed as growth inhibition incubated for 24 hrs measured 48 hrs after compound washout by SRB assay; assay type: functional, cell-based
A549 [3] = experiment: Antiproliferative activity against human A549 cells after 3 days by SRB assay; assay type: functional, cell-based; settings: A549, 72 h; in short: as §1
[4] = Antiproliferative activity against human H1299 cells after 3 days by SRB assay; assay type: functional, cell-based; settings: NCI-H1299, 72 h; in short: as §1
A549 [5] = experiment: Cell cycle arrest in human A549 cells assessed as accumulation at Sub-G1 phase at 20 nM after 48 hrs by propidium iodide staining-based flow cytometric analysis (reference value: 0.2 %); assay type: functional
A549 [6] = experiment: Cell cycle arrest in human A549 cells assessed as accumulation at G0/G1 phase at 100 nM after 24 hrs by propidium iodide staining-based flow cytometric analysis (reference value: 49.6 %); assay type: functional
[7] = molecular target: Hepatocyte growth factor receptor (Homo sapiens) (UniProt P08581); experiment: Inhibition of c-Met-mediated Akt phosphorylation in HGF-stimulated human A549 cells pretreated at 5 to 100 nM by Western blot analysis; assay type: cell-based
In short: (§2)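 A549 cells pretreated for 2 h with the compound at 5, 20 or 100 nM, then stimulated with HGF (50 ng/mL) for 10 min. c-Met and its downstream signalling proteins read by Western blot (SDS-PAGE, PVDF transfer, ECL detection).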

Mus musculus = experiment: Toxicity in BALB/c mouse xenografted with human A549 cells in assessed as overt signs at 0.5 mg/kg, po once daily for 14 days measured for 27 days relative to control; assay type: organism-based; parameters: dose 0.5 mg/kg, route oral; settings: in vivo, 648 h
In short: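 Female nu/nu mice were injected sc in the right flank with 3 × 10^6 A549 cells. At about 100 mm3 tumour volume, mice were randomised into groups of five. Compound was given orally at 0.2 or 0.5 mg/kg once daily for 14 days in ethanol/Tween 80/H2O (1:1:98). Body weight and overt toxicity were monitored against vehicle controls.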

A549 [8] = experiment: Downregulation of cyclin E expression in human A549 cells at G1 phase at 5 to 100 nM after 24 to 48 hrs by Western blot analysis; assay type: functional, cell-based
In short: (§3)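 A549 cells treated with a range of concentrations for 24 or 48 h. Lysates run on 6–15% SDS-PAGE and blotted to PVDF, blocked in 5% milk/PBST. Primary antibodies overnight at 4 °C, secondary 2 h at room temperature, ECL detection. Representative of three independent experiments.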

[9] = molecular target: Hepatocyte growth factor receptor (Homo sapiens) (UniProt P08581); experiment: Inhibition of c-Met phosphorylation at Tyr1003 in HGF-stimulated human A549 cells pretreated at 5 to 100 nM for 2 hrs by Western blot analysis; assay type: cell-based; in short: as §2
A549 [10] = experiment: Cell cycle arrest in human A549 cells assessed as accumulation at G0/G1 phase at 20 nM after 48 hrs by propidium iodide staining-based flow cytometric analysis (reference value: 49.6 %); assay type: functional
SK-MES-1 = experiment: Antiproliferative activity against human SK-MES cells after 3 days by SRB assay; assay type: functional, cell-based; settings: SK-MES-1, 72 h; in short: as §1
A549 [11] = experiment: Downregulation of CDK2 expression in human A549 cells at G1 phase at 5 to 100 nM after 24 to 48 hrs by Western blot analysis; assay type: functional, cell-based; in short: as §3
A549 [12] = experiment: Cell cycle arrest in human A549 cells assessed as accumulation at G2/M phase at 100 nM after 48 hrs by propidium iodide staining-based flow cytometric analysis (reference value: 18.9 %); assay type: functional
T47D = experiment: Antiproliferative activity against human T47D cells after 3 days by SRB assay; assay type: functional, cell-based; settings: 72 h; in short: as §1
A549 [13] = experiment: Cell cycle arrest in human A549 cells assessed as accumulation at S phase at 20 nM after 48 hrs by propidium iodide staining-based flow cytometric analysis (reference value: 31.6 %); assay type: functional
[14] = molecular target: Hepatocyte growth factor receptor (Homo sapiens) (UniProt P08581); experiment: Inhibition of c-Met-mediated FAK phosphorylation in HGF-stimulated human A549 cells pretreated at 5 to 100 nM by Western blot analysis; assay type: cell-based; in short: as §2
A549 [15] = experiment: Cell cycle arrest in human A549 cells assessed as accumulation at Sub-G1 phase at 5 nM after 48 hrs by propidium iodide staining-based flow cytometric analysis (reference value: 0.2 %); assay type: functional
A549 [16] = experiment: Antiproliferative activity against human A549 cells assessed as growth inhibition incubated for 24 hrs measured 24 hrs after compound washout by SRB assay; assay type: functional, cell-based
In short: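 A549 cells exposed to a range of concentrations for 24 h, washed with PBS and kept in drug-free medium for 24 h. Compared with continuous 24 h and 48 h exposure. Viability read by SRB. Means ± SE of triplicate tests.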

A549 [17] = experiment: Cell cycle arrest in human A549 cells assessed as accumulation at S phase at 100 nM after 24 hrs by propidium iodide staining-based flow cytometric analysis (reference value: 31.6 %); assay type: functional
A549 [18] = experiment: Cell cycle arrest in human A549 cells assessed as accumulation at G2/M phase at 5 nM after 48 hrs by propidium iodide staining-based flow cytometric analysis (reference value: 18.9 %); assay type: functional
A549 [19] = experiment: Cell cycle arrest in human A549 cells assessed as accumulation at Sub-G1 phase at 20 nM after 24 hrs by propidium iodide staining-based flow cytometric analysis (reference value: 0.2 %); assay type: functional
A549 [20] = experiment: Antitumor activity against human A549 cells xenografted in BALB/c mouse assessed as inhibition of tumor growth at 0.5 mg/kg, po once daily for 14 days measured for 27 days relative to control; assay type: functional; settings: read-out: GI
In short: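 Female nu/nu nude mice given 3 × 10^6 A549 cells sc into the right flank, in 200 μL medium. At ~100 mm3, randomized into groups of five. Dosed orally once daily for 14 days in 100 μL ethanol–Tween 80–water (1:1:98), vehicle as control. Tumor volume measured by caliper every 2–3 days; body weight monitored.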

SK-HEP1 = experiment: Antiproliferative activity against human SKHEP1 cells after 3 days by SRB assay; assay type: functional, cell-based; settings: SK-HEP1, 72 h; in short: as §1
NCI-H358 = experiment: Antiproliferative activity against human NCI-H358 cells after 3 days by SRB assay; assay type: functional, cell-based; settings: NCI-H358, 72 h; in short: as §1

Chain of Hepatocyte growth factor receptor (Homo sapiens) (P08581 whole entry): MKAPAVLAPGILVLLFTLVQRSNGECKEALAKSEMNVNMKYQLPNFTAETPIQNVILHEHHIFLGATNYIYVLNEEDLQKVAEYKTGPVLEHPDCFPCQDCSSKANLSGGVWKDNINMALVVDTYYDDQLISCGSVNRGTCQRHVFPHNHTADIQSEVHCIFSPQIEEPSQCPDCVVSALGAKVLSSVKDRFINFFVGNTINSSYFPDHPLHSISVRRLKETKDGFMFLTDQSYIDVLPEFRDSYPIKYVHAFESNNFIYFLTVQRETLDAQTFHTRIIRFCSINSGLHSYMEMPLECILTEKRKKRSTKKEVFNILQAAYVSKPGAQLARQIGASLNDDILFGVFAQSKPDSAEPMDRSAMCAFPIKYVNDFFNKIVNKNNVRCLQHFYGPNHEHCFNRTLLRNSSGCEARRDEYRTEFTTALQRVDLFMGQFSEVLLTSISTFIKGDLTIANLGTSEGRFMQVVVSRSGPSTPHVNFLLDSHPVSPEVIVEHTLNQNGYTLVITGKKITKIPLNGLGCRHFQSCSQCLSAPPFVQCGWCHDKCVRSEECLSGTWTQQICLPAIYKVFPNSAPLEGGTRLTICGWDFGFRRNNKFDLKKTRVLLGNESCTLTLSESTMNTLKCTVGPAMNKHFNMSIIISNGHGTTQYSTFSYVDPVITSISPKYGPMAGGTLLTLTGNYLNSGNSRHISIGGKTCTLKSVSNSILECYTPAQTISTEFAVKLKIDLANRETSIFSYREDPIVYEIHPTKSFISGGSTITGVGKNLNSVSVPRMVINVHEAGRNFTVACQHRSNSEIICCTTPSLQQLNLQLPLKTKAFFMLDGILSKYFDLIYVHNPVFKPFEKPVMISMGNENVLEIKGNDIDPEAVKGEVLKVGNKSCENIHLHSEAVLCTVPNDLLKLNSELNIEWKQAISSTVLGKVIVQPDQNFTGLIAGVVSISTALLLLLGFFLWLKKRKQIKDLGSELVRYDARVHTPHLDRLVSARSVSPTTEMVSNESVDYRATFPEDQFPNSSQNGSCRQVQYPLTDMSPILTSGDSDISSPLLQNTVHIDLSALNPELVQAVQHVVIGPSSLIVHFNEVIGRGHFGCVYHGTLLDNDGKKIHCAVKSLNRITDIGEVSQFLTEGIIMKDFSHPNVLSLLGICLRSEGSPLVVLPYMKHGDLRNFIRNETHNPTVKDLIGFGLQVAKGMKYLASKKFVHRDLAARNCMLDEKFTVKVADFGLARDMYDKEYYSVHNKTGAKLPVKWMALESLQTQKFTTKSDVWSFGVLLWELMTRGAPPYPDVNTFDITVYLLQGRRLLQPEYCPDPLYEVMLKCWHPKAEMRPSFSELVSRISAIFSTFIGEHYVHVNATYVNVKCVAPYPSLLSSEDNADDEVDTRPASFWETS
Chain of Signal transducer and activator of transcription 3 (Homo sapiens) (P40763 whole entry): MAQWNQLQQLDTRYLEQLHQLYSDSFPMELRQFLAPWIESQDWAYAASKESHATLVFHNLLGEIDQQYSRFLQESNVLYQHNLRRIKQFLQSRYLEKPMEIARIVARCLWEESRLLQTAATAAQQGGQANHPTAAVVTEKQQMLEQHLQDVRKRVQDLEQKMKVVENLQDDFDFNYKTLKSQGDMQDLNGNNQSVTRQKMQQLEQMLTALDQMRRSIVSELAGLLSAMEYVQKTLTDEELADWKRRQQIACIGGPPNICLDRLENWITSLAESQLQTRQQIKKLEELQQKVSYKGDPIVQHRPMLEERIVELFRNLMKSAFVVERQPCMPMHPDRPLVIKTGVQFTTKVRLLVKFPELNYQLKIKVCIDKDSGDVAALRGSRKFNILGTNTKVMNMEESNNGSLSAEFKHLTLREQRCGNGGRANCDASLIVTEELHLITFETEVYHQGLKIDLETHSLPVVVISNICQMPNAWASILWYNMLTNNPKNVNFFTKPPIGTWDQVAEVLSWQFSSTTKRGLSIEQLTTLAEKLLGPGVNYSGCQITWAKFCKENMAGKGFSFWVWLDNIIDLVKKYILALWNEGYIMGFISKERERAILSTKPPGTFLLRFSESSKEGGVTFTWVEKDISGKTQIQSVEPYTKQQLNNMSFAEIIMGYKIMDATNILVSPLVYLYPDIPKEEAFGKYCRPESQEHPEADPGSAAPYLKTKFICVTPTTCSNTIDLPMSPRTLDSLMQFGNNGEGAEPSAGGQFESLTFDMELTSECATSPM

## C=C(C)[C@@]12O[C@@]3(/C=C/C=C/CCCCC)O[C@@H]1[C@@H]1[C@@H]4O[C@]4(CO)[C@@H](O)[C@]4(O)C(=O)C(C)=C[C@H]4[C@@]1(O3)[C@H](C)[C@H]2OC(C)=O [YUANHUADINE]
[1]
  inhibition: Dose-dependent effect
MRC5
  growth inhibition (GI): Non-toxic
SW480
  IC50: 11.8 µM
A549 [2]
  growth inhibition (GI): inactive
A549 [3]
  IC50: 0.012 µM
[4]
  IC50: 5.6 µM
A549 [5]
  Activity: 0.4%
A549 [6]
  Activity: 65.3%
[7]
  inhibition: Active
Mus musculus
  Activity: Non-toxic
A549 [8]
  Activity: Active
[9]
  inhibition: Active
A549 [10]
  Activity: 62.2%
SK-MES-1
  IC50: < 1 pM
A549 [11]
  Activity: Active
A549 [12]
  Activity: 26.3%
T47D
  IC50: 12.7 µM
A549 [13]
  Activity: 15.6%
[14]
  inhibition: Active
A549 [15]
  Activity: 7.5%
A549 [16]
  growth inhibition (GI): Active
A549 [17]
  Activity: 6.7%
A549 [18]
  Activity: 25.1%
A549 [19]
  Activity: 1.8%
A549 [20]
  inhibition in vivo at 0.5 mg/kg: 50%
SK-HEP1
  IC50: 12.9 µM
NCI-H358
  IC50: 9.1 µM
